Screening data: PubChem BioAssay, The Scripps Research Institute Molecular Screening Center
Most compounds without a hit are left out; they make up all but 1.9% or so of the library.
TbMetRS inhib = Trypanosoma brucei MetRS inhibition. purified T. brucei MetRS, ATP depletion, Kinase-Glo luminescence. inhibition, % at 11.9 µM. hit rate 0.4% among 360,000;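 active means inhibition above a per-plate cutoff of the control wells' mean inhibition plus 3 SD, cut at about 5.5% in these data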;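 further: 0% = DMSO wells median and 100% = median of wells with control inhibitor compound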
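assay system = parasite MetRS enzyme | timing = 15 min preincubation, 2 h reaction, all 25 °C | evaluation = percent inhibition relative to median high and low control wells | medium = HEPES buffer containing pyrophosphatase, BSA, spermine, DTT | compound = single dose, 11.9 µM final nominal, 0.9% final DMSO | detection = Kinase-Glo luminescence, ATP depletion format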
DAGLB inh = diacylglycerol lipase beta (human) inhibition. Q8NCG7. inhibition, % at 5.17 µM. HEK293T DAGLB membrane lysate, EnzChek fluorogenic substrate. hit rate 0.059% among 340,000. AID 504411; in the data active means inhibition above about 34%;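 further: 0% = enzyme with vehicle and 100% = wells lacking enzyme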
PLC-beta3 inh = blocks human PLC-beta3 enzyme activity; hit rate 0.18% among 370,000; Purified PLC-beta3, fluorogenic substrate, fluorescence; inhibition, % at 12.2 µM; Q01970; AID 720704; in the data active means inhibition above about 11%;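 further: 0% = median of compound wells on plate and 100% = full blocker control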
PLC-gamma1 inh = blocks human PLC-gamma1 enzyme activity; P19174; purified PLC-gamma1, fluorogenic substrate, fluorescence; inhibition, % at 12.2 µM; hit rate 0.84% among 370,000; in the data active means inhibition above about 9.5%
Target sequence (P19174 whole entry, looked up): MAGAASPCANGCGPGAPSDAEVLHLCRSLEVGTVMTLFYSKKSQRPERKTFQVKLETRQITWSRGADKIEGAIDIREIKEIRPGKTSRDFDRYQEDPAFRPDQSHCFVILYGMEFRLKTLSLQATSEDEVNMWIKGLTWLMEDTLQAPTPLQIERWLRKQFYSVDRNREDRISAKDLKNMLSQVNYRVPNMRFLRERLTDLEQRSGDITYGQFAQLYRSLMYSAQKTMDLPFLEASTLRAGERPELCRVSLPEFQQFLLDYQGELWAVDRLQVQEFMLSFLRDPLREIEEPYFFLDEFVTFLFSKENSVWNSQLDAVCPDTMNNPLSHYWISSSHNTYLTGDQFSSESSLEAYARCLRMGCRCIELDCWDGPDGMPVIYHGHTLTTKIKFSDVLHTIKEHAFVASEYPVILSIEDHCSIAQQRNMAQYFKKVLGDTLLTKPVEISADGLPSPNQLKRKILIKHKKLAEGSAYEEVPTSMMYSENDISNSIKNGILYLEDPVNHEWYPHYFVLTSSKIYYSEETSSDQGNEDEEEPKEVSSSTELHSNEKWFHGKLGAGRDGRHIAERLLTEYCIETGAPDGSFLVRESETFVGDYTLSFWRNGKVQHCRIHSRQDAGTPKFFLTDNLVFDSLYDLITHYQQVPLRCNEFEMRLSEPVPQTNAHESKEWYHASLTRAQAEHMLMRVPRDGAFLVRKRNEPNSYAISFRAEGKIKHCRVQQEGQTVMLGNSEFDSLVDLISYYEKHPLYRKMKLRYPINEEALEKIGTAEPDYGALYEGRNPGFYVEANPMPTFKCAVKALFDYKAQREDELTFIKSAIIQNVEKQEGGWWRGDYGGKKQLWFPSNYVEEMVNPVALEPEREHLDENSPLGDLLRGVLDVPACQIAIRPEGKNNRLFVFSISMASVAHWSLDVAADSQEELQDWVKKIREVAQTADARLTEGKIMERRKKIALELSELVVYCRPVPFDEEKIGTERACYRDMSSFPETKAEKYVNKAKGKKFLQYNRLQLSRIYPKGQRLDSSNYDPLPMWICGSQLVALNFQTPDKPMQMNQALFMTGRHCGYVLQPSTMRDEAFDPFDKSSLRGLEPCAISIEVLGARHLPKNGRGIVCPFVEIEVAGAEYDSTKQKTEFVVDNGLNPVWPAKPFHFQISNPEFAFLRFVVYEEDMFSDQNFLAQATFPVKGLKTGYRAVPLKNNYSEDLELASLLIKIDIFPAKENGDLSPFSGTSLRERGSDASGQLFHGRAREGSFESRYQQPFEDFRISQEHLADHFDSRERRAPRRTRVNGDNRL
sPLA2-III inh = Inhibits HGIII-sPLA2 liposome hydrolysis, primary screen. Q9NZ20. AID 743126. inhibition, % at 12.2 µM. hit rate 0.56% among 370,000. QFRET BODIPY PC-A2 liposome hydrolysis, fluorescence;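 active means inhibition above mean plus 3 SD of compounds lying within the high and low control bounds, cut at about 19% in these data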;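 further: 0% = median of test compound wells and 100% = no enzyme DMSO wells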
hGIII sPLA2 conf = human GIII-sPLA2 inhibition, confirmation | shares compounds with sPLA2-III inh | recombinant hGIII-sPLA2, BODIPY PC-A2 QFRET fluorescence | inhibition, % at 12.2 µM | hit rate 34% among 2,000 | AID 743280;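 active means mean inhibition across triplicates above the hit cutoff set in the earlier primary screen, cut at about 19% in these data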;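 further: 0% = enzyme with DMSO and 100% = DMSO wells lacking enzyme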
BODIPY interf = optically interferes with 535nm fluorescence in sPLA2 counter-screen; AID 743282; hit rate 8.5% among 2,000; shares compounds with sPLA2-III inh; inhibition, % at 12.2 µM; BODIPY FL product fluorescence interference, QFRET;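 active means average inhibition above the solvent-only control mean plus 3 SD, cut at about 6% in these data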;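 further: 0% = DMSO with substrate plus product and 100% = DMSO with substrate alone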
BODIPY interf DR = interferes with 535nm fluorescence in dose response counter-screen; shares compounds with sPLA2-III inh; BODIPY FL product fluorescence interference, cell-free; IC50, µM; 240 tested, under 10 active; AID 743455;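 active means IC50 at or below 10 µM; inactive means IC50 above 10 µM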
An asterisk follows results filed as active; / = not tested or not shown.

SMILES | TbMetRS inhib | DAGLB inh | PLC-beta3 inh | PLC-gamma1 inh | sPLA2-III inh | hGIII sPLA2 conf | BODIPY interf | others
CCCN(CCC)CCN1CCN(C(=O)[C@H](CCc2ccccc2)NC(=O)[C@H]2O[C@@H](n3cnc4c(N)ncnc43)[C@H](O)[C@@H]2O)CC1 | / | / | -0.8 | 0.8 | 9.3 | / | /
CCCCOc1ccc(S(=O)(=O)NC(=O)C2(C)CCN2C(=O)Cc2cccs2)cc1 (stereo not given) | -0.1 | / | -7.3 | -1.0 | 87.4* | -10.5 | -6.1
CC(C)Oc1ccc(/C=N/NC(N)=S)cc1 | -0.3 | 0.5 | 3.2 | 1.0 | 17.5 | / | /
c1ccc(-c2csc3ncnc(NCCCN4CCOCC4)c23)cc1 | 0.1 | -1.3 | 1.5 | -0.1 | -0.7 | / | /
CCCC[n+]1c2ccccc2cc2ccccc21 | -0.8 | 9.9 | -127.2 | -88.8 | 39.8* | 52.2* | -7.1 | BODIPY interf DR=>122
CCc1cc2c(nc1CC)CCCN2S(=O)(=O)c1ccc(C(F)(F)F)cc1 | / | / | 4.0 | 1.3 | -1.0 | / | /
COc1ccc(S(=O)(=O)n2nc(OC(=O)c3cccs3)cc2N)cc1 | -1.1 | 8.8 | -1.4 | 0.8 | 4.6 | / | /
CCN(CC)C(=O)C1=C(C)N(CCCN2CCCC2=O)C(=O)C(CC(=O)NCc2ccco2)C1 (stereo not given) | -1.2 | -3.9 | -0.1 | 4.4 | 6.8 | / | /
C=CCc1cc(Cl)ccc1OCCCNC(C)C | 0.7 | 0.4 | 0.4 | 5.4 | 22.6* | -8.8 | -26.5
CN1[C@@H](Cc2ccccc2)COc2cccc(N3CCCC3)c2S1(=O)=O | / | / | -0.9 | -0.3 | 6.5 | / | /
O=C(O)c1cccc(N2CCCC2)c1 | -0.3 | -1.5 | -126.4 | -98.2 | -3.0 | / | /
CCCCN1CCS(=O)(=O)N(Cc2cn(Cc3ccc(C)cc3)nn2)C(C(=O)OC)C1 (stereo not given) | / | / | 0.4 | 3.4 | 0.3 | / | /
COc1ccc(CCNC(=O)c2cnn3c(C(F)F)cc(C)nc23)cc1OC | 0.6 | -0.2 | -6.7 | -0.3 | 20.3* | 6.5 | -11.3
O=C(Nc1ccc(Cl)cc1C(=O)N1CCOCC1)c1ccco1 | -0.6 | -0.5 | -4.0 | 6.2 | 19.9* | 2.0 | -4.3
O=C1c2ccccc2C(=O)c2c1cccc2N1CCOCC1 | -0.5 | 21.8 | 9.9 | 3.9 | 22.5* | 31.9* | 5.4 | BODIPY interf DR=>122
N#Cc1ccc(CSc2nc(N)cc(N)n2)cc1 | -0.4 | -2.1 | -4.4 | 3.2 | -2.7 | / | /
CCN(CC)C(=O)C12C(=O)Oc3ccccc3C1C2(C)C(=O)c1ccc(F)cc1 (stereo not given) | -0.5 | -3.0 | 10.2 | 4.4 | 20.1* | -1.6 | -7.6
Cc1ccc(NC(=O)C(C)Sc2nnc(-c3cccnc3)n2-c2ccccc2)cc1 (stereo not given) | -0.2 | -0.5 | 0.9 | 0.6 | -11.2 | / | /
CCCOc1ccc(/C=N/NC(=S)Nc2ccccc2[N+](=O)[O-])c(O)c1 | / | / | 2.9 | 1.0 | 37.1* | 55.8* | 12.1*
COc1ccccc1Cn1c(=S)[nH]c2cc(C(=O)NCCCN3CCOCC3)ccc2c1=O | 0.3 | 1.1 | -25.4 | -13.5 | 20.4* | 12.1 | -9.0
O=C(N/N=C/c1ccncc1)c1cc([N+](=O)[O-])cc([N+](=O)[O-])c1O | 0.2 | 12.6 | -2.3 | 0.9 | 19.9* | 13.8 | 0.3
Cc1ccc(-c2sc(C(=O)NN)c(C)c2C#N)cc1 | -0.4 | -11.3 | -14.1 | -5.4 | 24.2* | 12.9 | -1.8
COc1ccc(N/N=C(\C#N)C(=N)N2CCCCC2)cc1 | 0.0 | 3.4 | -1.1 | 0.0 | 8.0 | / | /
CCOc1cccc(-c2nnc3n2N=C(c2ccc(OC)cc2)CS3)c1 | / | / | -2.1 | 2.2 | -33.0 | / | /
O=C(Cc1ccc(Nc2nc(=S)[nH]c3ccccc23)cc1)NC1CCCCC1 | / | / | -74.7 | -66.4 | 21.3* | 13.7 | -0.5
Cc1ccc2c(c1)[nH]c1c(N3CCN(Cc4ccccc4)CC3)ncnc12 | 0.3 | -1.4 | -50.6 | -35.7 | -33.5 | / | /
COc1ccc(-n2c(=S)[nH]c3cc(C(=O)O)ccc3c2=O)cc1 | 1.1 | -0.1 | -2.9 | -2.9 | 1.6 | / | /
